# Bioassay records as filed in PubChem BioAssay.
# Hits are enriched below; roughly 3.5% of the tested compounds scored in any of these assays.
# MEKK2 WT-MEK5 = modulators of MEK5 binding to wildtype MEKK2, primary screen, biochemical, multiplex bead flow cytometry, Alexa488-MEK5; Mitogen-activated protein kinase kinase kinase 2 (Homo sapiens), Q9Y2U5; Alexa488-MEK5 binding to MEKK2 WT; actives lie on both sides; binding response (% of control), % at 10 µM; 290,000 tested, 1.1% active; AID 1531, 2009; in the data active = binding response below about 67% or above about 130%
# WT yeast gro inh = growth inhibition of WT strain, primary screen, mitochondrial fusion inhibitor project, WT and mutant strains, chemical genetic; AID 1362, 2008; inhibition, % at 10 µM; mitochondrial fusion phenotypic screen; 190,000 tested, 2.1% active; in the data active = inhibition above about 58%; tested in S. cerevisiae
# MEKK2 mut-MEK5 = MEK5 binding signal on mutant MEKK2 PB1, primary screen, biochemical, multiplex bead flow cytometry, Alexa488-MEK5 | Alexa488-MEK5 binding to MEKK2 mutant | percent response, % at 10 µM | 290,000 tested, 0.35% active | AID 1530, 2009; in the data active = percent response above about 24%, passing the limit was not always enough
# MEKK3 PB1 HTS = modulators of MEKK3-MEK5 PB1 binding, primary screen, biochemical, wildtype MEKK3, multiplex bead flow cytometry, Alexa488-MEK5; 290,000 tested, 1.4% active; binding response (% of control), % at 10 µM; bead-based flow cytometry, Alexa488-MEK5 binding to MEKK3; actives lie on both sides; 0 = blocked by unlabeled MEK5, 100 = vehicle; AID 1529, 2009; Mitogen-activated protein kinase kinase kinase 3 (Homo sapiens), Q99759;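 active = binding response more than 3 SD above or below the average of its plate-row segment, actives on both sides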;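 also: Alexa488 bead fluorescence after subtracting the streptavidin-only scavenger bead signal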
# ABCG2 block = ABCG2 efflux pump inhibitors, primary screen, multiplex with ABCB1, IgMXP3 cells, flow cytometry | 190,000 tested, 0.1% active | JC-1 efflux | Broad substrate specificity ATP-binding cassette transporter ABCG2 (Homo sapiens), Q9UNQ0 | inhibition, % at 6.6 µM;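 active = inhibition above 80%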;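 also: 0% = DMSO and 100% = nicardipine control wells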
#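 Test system: ABCG2 IgMXP3 and barcoded ABCB1 CCRF-Adr cell mix; Schedule: cells with compound and JC-1, 10 min at 25 °C, rotating, no wash; Technique: flow cytometry of retained JC-1 fluorescence; Measure: % inhibition of efflux relative to nicardipine and DMSO; Controls: nicardipine high and DMSO low controls.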
# ABCB1 inh = ABCB1 efflux pump inhibitors, primary screen, cell-based, multiplex, flow cytometry, ABCG2 counter-screen. AID 1326, 2008. 190,000 tested, 0.067% active. inhibition, % at 6.6 µM. ATP-dependent translocase ABCB1 (Homo sapiens), P08183. CCRF-Adr cells, JC-1 efflux; in the data active = inhibition above about 40%;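 also: 0% = vehicle and 100% = reference inhibitor; higher value means more JC-1 retained so stronger ABCB1 efflux block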
# Numbers without * were called inactive; ? = inconclusive; . = no result given.
SMILES,MEKK2 WT-MEK5,WT yeast gro inh,MEKK2 mut-MEK5,MEKK3 PB1 HTS,ABCG2 block,ABCB1 inh
Cc1ccc(/C=C/C2=NN(Cc3ccccc3Cl)C(=O)CC2)cc1,90.0,59.3*,-8.0,90.0,1.1,0.1
O=C(NC1=NCCS1)c1cc(-c2ccc(F)cc2)nc2ccccc12,102.0,73.9,0.0,104.0,10.2,-2.4
COc1ccc(-c2nc3c(n2O)CCCC3=O)cc1OC,95.0,60.2*,-11.0,91.0,1.9,0.5
N#C/C(=C/c1ccc(-c2ccccc2)o1)c1nc(-c2cccs2)cs1,.,3.5,117.0*,98.0,6.3,6.4
Cc1ccc(NC(=S)Nc2ccc(F)cc2)c(C)c1,83.0,-1.0,-29.0,76.0,-1.7,-0.5
CCc1cc(C(=O)O)c(NC(=O)c2cc(OC)c(OC)c(OC)c2)s1,85.0,20.2,-12.0,90.0,-1.2,-0.9
CN(C[C@H](Cc1ccccc1)N(C[C@H](Cc1ccccc1)N(CC1(c2ccccc2)CC1)N=O)N=O)N=O,104.0,-3.1,6.0,109.0,0.9,1.9
Nc1cc2nn(-c3ccccc3)nc2cc1Cl,92.0,5.8,-9.0,95.0,0.0,0.0
COc1ccc(/C(C)=N/NC(=S)NCCc2ccccc2)cc1,94.0,66.5,-4.0,85.0,4.7,0.6
COc1ccc(NC(=O)CCn2cccc2)cc1,99.0,-1.8,4.0,105.0,0.4,0.0
C#CCOCCOCCOCCNc1nc(N2CCN(C(=O)[C@H](CCC(=O)O)n3cc(C(N)Cc4ccc(O)cc4)nn3)CC2)nc(N2CCN(C(=O)[C@H](Cc3ccc(O)cc3)n3cc(C(N)CC(C)C)nn3)CC2)n1 (some centres not stated),?,.,3.0,108.0,.,.
O=c1c2ccccc2nc(/C=C/c2ccc([N+](=O)[O-])o2)n1CCCO,108.0,64.9*,6.0,108.0,11.0,1.9
CCO[C@H]1OC(C(=O)Nc2ccccc2)=C[C@@H](c2ccc(Br)cc2)[C@@H]1CCCO,96.0,65.4*,0.0,103.0,8.7,2.3
CC(C)(C)n1nnnc1C(c1cccs1)N(Cc1cccnc1)Cc1ccccc1Cl (configuration not stated),96.0,74.0*,-1.0,97.0,2.7,2.5
CCOC(=O)c1cc(-c2cccs2)nc2c1c(C)nn2-c1ccccn1,80.0,68.6*,-12.0,103.0,30.8,15.6
CSc1cccc(NC(=S)N(Cc2ccc(C)cc2)Cc2cccnc2)c1,108.0,67.5*,4.0,111.0,25.9,1.4
Cc1ccc(CN2CCC(n3nccc3NC(=O)c3ccccc3C)CC2)o1,104.0,.,-1.0,102.0,.,.
O=C(OCc1nnc(-c2ccccc2)o1)C12CC3CC(CC(Br)(C3)C1)C2,98.0,69.6*,-2.0,104.0,9.6,1.3
Nc1ccc2nn(-c3ccccc3)nc2c1,56.0,62.9*,-12.0,53.0,0.3,0.2
Cc1ccc(/C=N/Nc2ccnc3cc(Cl)ccc23)c(C)c1,167.0*,98.0,30.0,101.0,0.4,-0.1
C/C(=N/NC(=S)Nc1cccc(C)c1)c1cccc([N+](=O)[O-])c1,92.0,55.5,-8.0,94.0,8.9,-0.4
COC(=O)c1ccc2c(c1O)C(=O)c1ccccc1C2=O,109.0,65.7*,4.0,107.0,1.4,0.2
CC(C)=CCC/C(C)=C/COc1ccc2ccc(=O)oc2c1,101.0,60.7*,-2.0,106.0,6.5,0.5
O=C(NCCCN1CCOCC1)NC12CC3CC(CC(C3)C1)C2,108.0,7.5,6.0,104.0,0.4,0.3
O=c1[nH]c(SCc2cccc(Cl)c2)nc2[nH]ncc12,109.0,1.7,-1.0,117.0,0.8,-0.2
SMILES,MEKK2 WT-MEK5,WT yeast gro inh,MEKK2 mut-MEK5,MEKK3 PB1 HTS,ABCG2 block,ABCB1 inh
CCCCN(CCCC)C1=Nc2ccccc2N/C1=C(/C#N)C(=O)OCC,85.0,67.5*,5.0,96.0,18.7,3.6
Cc1cccc(-c2ncc(CN3CCCC(CO)(Cc4cccc(Cl)c4)C3)cn2)c1 (configuration not stated),102.0,62.6*,-7.0,97.0,8.1,1.1
COc1ccc(S(=O)(=O)N2N=C(c3cccc(NS(C)(=O)=O)c3)CC2c2ccco2)cc1 (configuration not stated),14.0*,.,21.0,100.0,.,.
COCC(C)n1c(SCc2ccc(OC)c(F)c2)nc2ccccc2c1=O (configuration not stated),103.0,73.5*,-1.0,100.0,3.4,1.1
CC(C)Oc1ccc(CNC(=O)Oc2ccccc2)cc1,103.0,.,0.0,99.0,.,.
O=[N+]([O-])c1ccc(N/N=C\c2ccccc2OCc2ccccc2)cc1,9.0*,-3.6,9.0,96.0,13.2,0.1
CCOc1cc(CN2CCC(CO)(Cc3cccc(C(F)(F)F)c3)CC2)ccc1OC,109.0,4.9,4.0,102.0,1.4,1.6
CCOC(=O)c1cc(C#N)c(Oc2ccccc2OC)nc1-c1ccccc1,100.0,21.9,4.0,105.0,2.3,0.7
O=C1c2ccccc2OC2(C=Cc3ccccc3O2)N1Cc1ccccc1 (configuration not stated),.,69.1*,.,.,2.7,0.8
Cc1cc(Cl)ccc1OC(C)C(=O)N1CCCN(C(=O)C(C)Oc2ccc(Cl)cc2C)CC1 (configuration not stated),99.0,59.6*,8.0,103.0,11.5,5.6
CCOC(=O)c1cc([N+](=O)[O-])c([N+](=O)[O-])cc1NC(C)=O,95.0,76.3*,-3.0,93.0,11.9,4.5
CCCN(CCC)C(=O)CSc1nc2ccccc2c(=O)n1C1CCCC1,85.0,15.8,-5.0,88.0,43.5,52.2*
Cc1c(CNC2CCCC2)c(C(=O)O)c(C)n1Cc1ccccc1,101.0,-5.3,-1.0,102.0,0.0,0.1
COc1ccc(NC(=O)CS(=O)CC(=O)NC2CCCc3ccccc32)cc1 (configuration not stated),100.0,-3.1,0.0,99.0,0.9,0.4
Cc1noc(C)c1S(=O)(=O)N(CCc1ccccc1)Cc1ccccc1,99.0,69.7*,2.0,96.0,3.0,1.8
C[C@@H]1CN(Cc2cn(C)nc2-c2cccc(Cl)c2)C[C@H](C)O1,95.0,-21.9,-10.0,98.0,3.2,1.0
COc1ccccc1-c1ccc(SCc2cccc(C)c2)nn1,106.0,67.8*,-2.0,107.0,7.2,0.7
COc1cc(OC)cc(C(=O)NCCNc2nc3cc(C)cc(C)c3cc2C#N)c1,104.0,.,2.0,105.0,.,.
COc1cccc(N/C(SCc2ccccc2Cl)=C(/C#N)C(=O)NCc2cccs2)c1,98.0,14.9,-1.0,121.0,-2.4,-0.4
Oc1ccc(/C=N/Nc2cc(N3CCOCC3)nc(N3CCOCC3)n2)cc1,101.0,.,2.0,104.0,.,.
COC(=O)[C@@]1(Cc2ccc(OC)cc2)[C@H]2c3cc(C(=O)N4CCCC4)n(Cc4ccc(C)o4)c3C[C@H]2CN1C(=O)c1ccccc1,94.0,65.2*,-5.0,104.0,4.3,12.8
